{
  "source": "ChEMBL document CHEMBL1138921",
  "about": "“Discovery of 3,5-bis(trifluoromethyl)benzyl L-arylglycinamide based potent CCR2 antagonists” (Bioorg Med Chem Lett, 2006)",
  "data": [
    {"biological_target": "T1, C-C chemokine receptor type 2 (Homo sapiens, UniProt P41597)", "assay": "Displacement of [125I]MCP1 from human CCR2 expressed in CHO cells at 1 uM", "assay_type": "cell-based", "in_short": "(§1)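 Competition binding: CHO cells stably expressing human CCR2b (5 × 10⁴) incubated with ¹²⁵I-hMCP-1 (20–50 pM) plus varied unlabeled competitor, 60 min, room temperature, in 50 mM HEPES, 5 mM MgCl₂, 1 mM CaCl₂, pH 7.4. Ended by filtration through polyethyleneimine-soaked GF/B filters, washed with 25 mM HEPES pH 7.5/500 mM NaCl. Values given as IC₅₀ or % inhibition at 1 µM.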", "units": {"inhibition": "%"}, "values": [
      {"smiles": "CN(C)CCN[C@H](CNS(=O)(=O)c1cc(C(F)(F)F)cc(C(F)(F)F)c1)c1ccccc1", "inhibition": 0},
      {"smiles": "COCCNC(C(=O)NCc1cc(C(F)(F)F)cc(C(F)(F)F)c1)c1ccccc1", "note": "(stereo unspecified)", "inhibition": 0},
      {"smiles": "CC(C)CCNC(C(=O)NCc1cc(C(F)(F)F)cc(C(F)(F)F)c1)c1ccccc1", "note": "(stereo unspecified)", "inhibition": 0},
      {"smiles": "NCCNC(C(=O)NCc1cc(C(F)(F)F)cc(C(F)(F)F)c1)c1ccccc1", "note": "(stereo unspecified)", "inhibition": 14},
      {"smiles": "COc1ccc([C@H](NCCN(C)C)C(=O)NCc2cc(C(F)(F)F)cc(C(F)(F)F)c2)cc1", "inhibition": 47},
      {"smiles": "CN(C)CCN[C@H](CN(Cc1cc(C(F)(F)F)cc(C(F)(F)F)c1)S(C)(=O)=O)c1ccccc1", "inhibition": 0},
      {"smiles": "CN(C)CCN[C@H](C(=O)NCc1ccccc1C(F)(F)F)c1ccccc1", "inhibition": 1},
      {"smiles": "CN(C)CCN[C@@H](Cc1ccc(F)cc1)C(=O)NCc1cc(C(F)(F)F)cc(C(F)(F)F)c1", "inhibition": 1},
      {"smiles": "CN(C)CCNC(C(=O)NCc1cc(C(F)(F)F)cc(C(F)(F)F)c1)c1ccc(Br)cc1", "note": "(stereo unspecified)", "inhibition": 25},
      {"smiles": "CN(C)CCNCC(=O)NCc1cc(C(F)(F)F)cc(C(F)(F)F)c1", "inhibition": 0},
      {"smiles": "CC(NC(=O)[C@@H](NCCN(C)C)c1ccccc1)c1cc(C(F)(F)F)cc(C(F)(F)F)c1", "note": "(stereo partly specified)", "inhibition": 28},
      {"smiles": "CN(C)CCN[C@H](C(=O)NCc1ccc(C(F)(F)F)cc1)c1ccccc1", "inhibition": 7},
      {"smiles": "CC(=O)N(Cc1cc(C(F)(F)F)cc(C(F)(F)F)c1)C[C@@H](NCCN(C)C)c1ccccc1", "inhibition": 4},
      {"smiles": "CN(C)CCN[C@H](C(=O)NCc1cc(C(F)(F)F)cc(C(F)(F)F)c1)C1CCCCC1", "inhibition": 9},
      {"smiles": "Cc1cc(C)cc(CNC(=O)[C@@H](NCCN(C)C)c2ccccc2)c1", "inhibition": 0},
      {"smiles": "CN(C)CCN[C@H](C(=O)N(C)Cc1cc(C(F)(F)F)cc(C(F)(F)F)c1)c1ccccc1", "inhibition": 20},
      {"smiles": "CN(C)CCN[C@H](C(=O)NCc1cccc(C(F)(F)F)c1)c1ccccc1", "inhibition": 5},
      {"smiles": "CN(C)CCN[C@@H](C(=O)NCc1cc(C(F)(F)F)cc(C(F)(F)F)c1)c1ccc(F)cc1", "inhibition": 8},
      {"smiles": "CN(C)CCN[C@H](CN(C)S(=O)(=O)c1cc(C(F)(F)F)cc(C(F)(F)F)c1)c1ccccc1", "inhibition": 0},
      {"smiles": "CN(C)CCN[C@H](CNC(=O)c1cc(C(F)(F)F)cc(C(F)(F)F)c1)c1ccccc1", "inhibition": 0},
      {"smiles": "O=C(NCc1cc(C(F)(F)F)cc(C(F)(F)F)c1)[C@@H](NCCCN1CCCCC1)c1ccccc1", "inhibition": 26},
      {"smiles": "CN(C)CCNC(C(=O)NCc1cc(C(F)(F)F)cc(C(F)(F)F)c1)c1ccc(F)c(F)c1", "note": "(stereo unspecified)", "inhibition": 33},
      {"smiles": "CN(C)CCN[C@H](COCc1cc(C(F)(F)F)cc(C(F)(F)F)c1)c1ccccc1", "inhibition": 6},
      {"smiles": "CN(C)CCNC(C(=O)NCc1cc(C(F)(F)F)cc(C(F)(F)F)c1)c1cccc(Br)c1", "note": "(stereo unspecified)", "inhibition": 17}
    ]},
    {"biological_target": "T1, C-C chemokine receptor type 2", "assay": "Displacement of [125I]MCP1 from human CCR2 expressed in CHO cells", "assay_type": "cell-based", "in_short": "as §1", "units": {"IC50": "nM"}, "values": [
      {"smiles": "O=C(NCc1cc(C(F)(F)F)cc(C(F)(F)F)c1)C(NCCN1CCCCC1)c1ccccc1", "note": "(stereo unspecified)", "IC50": 342},
      {"smiles": "CC1CCCCN1CCN[C@H](C(=O)NCc1cc(C(F)(F)F)cc(C(F)(F)F)c1)c1ccccc1", "note": "(stereo partly specified)", "IC50": 838},
      {"smiles": "O=C(NCc1cc(C(F)(F)F)cc(C(F)(F)F)c1)[C@@H](NCCN1CCCCC1)c1ccccc1", "IC50": 219},
      {"smiles": "CN(C)CCN[C@@H](C(=O)NCc1cc(C(F)(F)F)cc(C(F)(F)F)c1)c1cccs1", "IC50": 865},
      {"smiles": "O=C(NCc1cc(C(F)(F)F)cc(C(F)(F)F)c1)[C@@H](NCCN1CCCCC1)c1ccc(F)cc1", "IC50": 175},
      {"smiles": "CCN(CC)CCNC(C(=O)NCc1cc(C(F)(F)F)cc(C(F)(F)F)c1)c1ccccc1", "note": "(stereo unspecified)", "IC50": 678},
      {"smiles": "O=C(NCc1cc(C(F)(F)F)cc(C(F)(F)F)c1)C(NCCN1CCOCC1)c1ccccc1", "note": "(stereo unspecified)", "IC50": 575},
      {"smiles": "CN(C)CCNC(C(=O)NCc1cc(C(F)(F)F)cc(C(F)(F)F)c1)c1ccco1", "note": "(stereo unspecified)", "IC50": 592},
      {"smiles": "Nc1ccc(C(F)(F)F)cc1C(=O)NCC(=O)NCC1CCN(Cc2ccc(Cl)cc2)CC1", "IC50": 200},
      {"smiles": "CN(C)CCN[C@H](C(=O)NCc1cc(C(F)(F)F)cc(C(F)(F)F)c1)c1ccsc1", "IC50": 424},
      {"smiles": "O=C(NCc1cc(C(F)(F)F)cc(C(F)(F)F)c1)C(NCCN1CCCC1)c1ccccc1", "note": "(stereo unspecified)", "IC50": 521},
      {"smiles": "CC1CCN(CCN[C@H](C(=O)NCc2cc(C(F)(F)F)cc(C(F)(F)F)c2)c2ccccc2)CC1", "IC50": 756}
    ]}
  ]
}
